55 sequences from the array DNA melting data of Ke et al. (doi:10.1101/2024.01.08.574731) can be followed below.

Series [1] can be described thus: melting temperature; fluorescence melt of hairpins on a sequencing array, two-state fit, raised by 9.35 °C to match UV melts. As to conditions: sodium 0.088 M. The method in brief:
(§1)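 On a sequenced MiSeq flow cell, library hairpins with annealed Cy3 and quencher oligos were imaged for Cy3 fluorescence in 2.5 °C steps up to 60 °C, in 50 mM Na-HEPES pH 8.0, 25 mM NaCl. Normalisation used pre-quench Cy3 and control constructs. Bootstrapped two-state fits gave melting temperature and folding enthalpy, combined by inverse variance across four replicates and with fitted temperatures raised by 9.35 °C to match UV melts.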

A short description of series [2]: folding enthalpy; higher = less favourable; fluorescence melt of hairpins on a sequencing array, two-state fit. As to conditions: sodium 0.088 M. The method in brief: as §1

Consider GTTAGTCGAAAGACAAAC (((.(((....))).))), for which, in series [1], the Tm was found to be 41.2 °C. Further, the folding enthalpy in series [2] was -21.9 kcal/mol.

Turning to GTTAGTCGAAAGACAAC (((.(((....)))))), the Tm in series [1] came out at 39.5 °C. Besides, the folding enthalpy in series [2] is -20.4 kcal/mol.

Turning to GTTATCCGAAAGGAGAAC (((.(((....))).))), in series [1], the Tm came out at 51.1 °C. In addition, the folding enthalpy in series [2] was -37.4 kcal/mol.

Regarding GTTATCGAAAGATAAAC ((((((....))).))), in series [1], the Tm turned out to be 32.9 °C. Also, the folding enthalpy in series [2] is -20.9 kcal/mol.

For GTTATCGAAAGATATAAC ((((((....)))..))), the Tm in series [1] came to 29.3 °C. The folding enthalpy in series [2] was -11.3 kcal/mol.

For GTTATGACGAAAGTCAAC (((..(((....)))))), the Tm in series [1] was 26.2 °C. Moreover, in series [2], the folding enthalpy is -10.5 kcal/mol.

With GTTATGGGAAACCATGAC ((.((((....)))).)), in series [1], the Tm came to 43.5 °C. Besides, the folding enthalpy in series [2] was -34.4 kcal/mol.

In the case of GTTATTCCGAAAGGAAAC (((..(((....)))))), in series [1], the Tm came to 21.5 °C. In addition, the folding enthalpy in series [2] is -7.61 kcal/mol.

GTTATTCGAAAGAAAAAC (((.(((....))).))): the Tm in series [1] was found to be 29.9 °C. The folding enthalpy in series [2] is -19.6 kcal/mol.

For the sequence GTTATTCGAAAGAAGAAC (((.(((....))).))), the Tm in series [1] was 42.7 °C. Further, in series [2], the folding enthalpy is -28.3 kcal/mol.

As to GTTATTGAAAAATAAC ((((((....)))))), the Tm in series [1] was 37.5 °C. Moreover, the folding enthalpy in series [2] is -25 kcal/mol.

On to GTTATTGCGAAAGCAAAC (((..(((....)))))), for which the Tm in series [1] came to 29.1 °C. In series [2], the folding enthalpy is -10.3 kcal/mol.

As to GTTCAAGGAAACTCGAAC ((((.((....)).)))), in series [1], the Tm stood at 28.7 °C. Besides, in series [2], the folding enthalpy was -11.7 kcal/mol.

For GTTCAAGGAAACTTGAAC (((((((....))))))), in series [1], the Tm turned out to be 53.9 °C. For the same sequence, the folding enthalpy in series [2] was -46.1 kcal/mol.

Take GTTCACGAAAGTGATAAC ((((((....)))..))): the Tm in series [1] is 35 °C. In addition, in series [2], the folding enthalpy is -10.8 kcal/mol.

With GTTCACGGAAACGCGAAC ((((.((....)).)))), the Tm in series [1] was determined as 48.3 °C. In addition, in series [2], the folding enthalpy was -47.1 kcal/mol.

Turning to GTTCACGGAAACGTAAAC (((.(((....))).))), the Tm in series [1] is 34.9 °C. For the same sequence, the folding enthalpy in series [2] was -11.4 kcal/mol.

As to GTTCAGGCGAAAGCCAAC (((..(((....)))))), the Tm in series [1] amounted to 26.1 °C. Further, the folding enthalpy in series [2] was -8.95 kcal/mol.

For GTTCAGGGAAACTTGAAC (((((.(....).))))), the Tm in series [1] came to 40.7 °C. The folding enthalpy in series [2] was -22.8 kcal/mol.

On to GTTCATGAAAATGAAC ((((((....)))))), for which, in series [1], the Tm is 52 °C. Further, the folding enthalpy in series [2] is -33 kcal/mol.

As for GTTCATGGAAACACGAAC ((((.((....)).)))), in series [1], the Tm was 34.4 °C. Moreover, the folding enthalpy in series [2] was -28.4 kcal/mol.

On to GTTCATGGAAACGTGAAC (((((.(....).))))), for which, in series [1], the Tm came out at 46.4 °C. Also, the folding enthalpy in series [2] was -40.6 kcal/mol.

On to GTTCCACGAAAGTGAAAC (((.(((....))).))), for which, in series [1], the Tm was determined as 43.4 °C. Besides, the folding enthalpy in series [2] was -25.2 kcal/mol.

Turning to GTTCCCGAAAGGGAAAAC ((((((....)))..))), in series [1], the Tm was 41 °C. The folding enthalpy in series [2] is -10.8 kcal/mol.

As to GTTCCCGAAAGGGAGAAC ((((((....)))..))), in series [1], the Tm was determined as 38 °C. Besides, the folding enthalpy in series [2] is -10.3 kcal/mol.

Regarding GTTCCCGAAAGGGGCAAC ((((((....)))..))), the Tm in series [1] is 30.2 °C. Further, in series [2], the folding enthalpy was -9.18 kcal/mol.

With GTTCCCGAAAGGGTCAAC ((((((....)))..))), in series [1], the Tm was 26.9 °C. The folding enthalpy in series [2] was -9.41 kcal/mol.

For the sequence GTTCCCGAAAGGGTTAAC ((((((....)))..))), the Tm in series [1] turned out to be 30.1 °C. The folding enthalpy in series [2] is -8.45 kcal/mol.

GTTCCCGGAAACGGGAGC (.(((((....))))).): the Tm in series [1] came out at 54.2 °C. The folding enthalpy in series [2] was -26 kcal/mol.

Consider GTTCCGCGAAAGCGAAAC (((.(((....))).))), for which the Tm in series [1] came out at 53.9 °C. Moreover, in series [2], the folding enthalpy is -23.6 kcal/mol.

Turning to GTTCCGGAAACGGAAC ((((((....)))))), the Tm in series [1] was 66.3 °C. Also, the folding enthalpy in series [2] is -32.4 kcal/mol.

As to GTTCCGGGAAACCGAAAC (((.(((....))).))), the Tm in series [1] was found to be 38.5 °C. Moreover, the folding enthalpy in series [2] is -25 kcal/mol.

With GTTCCGGGAAACTGGAAC (((((.(....).))))), the Tm in series [1] came out at 52.5 °C. The folding enthalpy in series [2] was -39.6 kcal/mol.

As for GTTCCTGAAAAGGAAC ((((((....)))))), in series [1], the Tm was determined as 57.1 °C. For the same sequence, the folding enthalpy in series [2] is -31.4 kcal/mol.

In the case of GTTCCTGGAAACAGGAGC (.(((((....))))).), the Tm in series [1] is 48.3 °C. For the same sequence, the folding enthalpy in series [2] was -23.4 kcal/mol.

With GTTCCTGGAAACGGGAAC (((((.(....).))))), in series [1], the Tm was determined as 50.7 °C. Further, in series [2], the folding enthalpy is -40.9 kcal/mol.

For the sequence GTTCGAGGAAACTTGAAC ((((.((....)).)))), the Tm in series [1] was found to be 44.5 °C. The folding enthalpy in series [2] is -32.4 kcal/mol.

Take GTTCGAGGAAACTTGAGC (.((.((....)).)).): the Tm in series [1] amounted to 29.9 °C. For the same sequence, the folding enthalpy in series [2] is -20.3 kcal/mol.

GTTCGCGAAAGCGAAAC ((((((....))).))): the Tm in series [1] is 55.3 °C. Also, the folding enthalpy in series [2] was -12.6 kcal/mol.

On to GTTCGCGAAAGCGACAAC ((((((....)))..))), for which, in series [1], the Tm was found to be 34.8 °C. Besides, the folding enthalpy in series [2] was -7.58 kcal/mol.

GTTCGCGAAAGCGCAAAC ((((((....)))..))): the Tm in series [1] was found to be 29 °C. In addition, the folding enthalpy in series [2] is -7.42 kcal/mol.

As to GTTCGCGAAAGCGGAAAC ((((((....)))..))), the Tm in series [1] stood at 36.6 °C. In addition, in series [2], the folding enthalpy is -9.75 kcal/mol.

With GTTCGCGGAAACACGAAC (((((.(....).))))), in series [1], the Tm was 48.9 °C. Also, the folding enthalpy in series [2] was -39.7 kcal/mol.

With GTTCGGGAAACCGAAC ((((((....)))))), the Tm in series [1] was 61.1 °C. Also, the folding enthalpy in series [2] is -38.1 kcal/mol.

Regarding GTTCGGGGAAACCCAAAC (((.(((....))).))), the Tm in series [1] was 36 °C. For the same sequence, in series [2], the folding enthalpy is -23.8 kcal/mol.

Consider GTTCGGGGAAACCTGGAC ((.(.((....)).).)), for which the Tm in series [1] turned out to be 36.8 °C. Also, the folding enthalpy in series [2] is -20.2 kcal/mol.

GTTCGGGGAAACTCGAGC (.(((.(....).))).): the Tm in series [1] stood at 35.9 °C. Besides, the folding enthalpy in series [2] was -19.7 kcal/mol.

As for GTTCGTCGAAAGACCAAC (((.(((....))).))), the Tm in series [1] was 30.9 °C. Moreover, the folding enthalpy in series [2] was -15.9 kcal/mol.

As to GTTCGTGAAAACGAAC ((((((....)))))), the Tm in series [1] was 61.9 °C. Besides, the folding enthalpy in series [2] is -32 kcal/mol.

Regarding GTTCGTGGAAACGCGAAC (((((.(....).))))), the Tm in series [1] stood at 55.3 °C. Further, the folding enthalpy in series [2] was -41.3 kcal/mol.

For GTTCTCCCGAAAGGGAAC (((..(((....)))))), in series [1], the Tm is 30.6 °C. Also, in series [2], the folding enthalpy is -9.91 kcal/mol.

With GTTCTCCGAAAGGATAAC (((.(((....))).))), the Tm in series [1] amounted to 41.2 °C. For the same sequence, the folding enthalpy in series [2] was -26.4 kcal/mol.

GTTCTCGAAAGAGAAC ((((((....)))))): in series [1], the Tm was found to be 61 °C. For the same sequence, the folding enthalpy in series [2] is -35.2 kcal/mol.

As for GTTCTCGAAAGAGGCAAC ((((((....)))..))), the Tm in series [1] stood at 26.6 °C. Further, in series [2], the folding enthalpy was -9.31 kcal/mol.

On to GTTCTCGAAAGAGGGAAC ((((((....)))..))), for which the Tm in series [1] came to 31.4 °C. The folding enthalpy in series [2] was -17.6 kcal/mol.
